Where a SMILES comes first, the peptide text is derived from it.
How the values were obtained:
Rattus norvegicus [1] = species: Rattus norvegicus; test: In vitro anti-oxytocic activity on isolated estrogen treated rat uteri without Mg+2; format: functional; settings: read-out: pA2 (converted)
Summary of the method: (§1)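 Uteri isolated from estrogen-treated female rats, suspended in medium containing either no Mg2+ or 0.5 mM Mg2+. Agonism estimated by the Holton method. Antagonistic pA2 values determined as described by Schild.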

Rattus norvegicus [2] = species: Rattus norvegicus; test: In vitro anti-oxytocic activity on isolated estrogen treated rat uteri with 0.5 mM Mg+2; format: functional; settings: read-out: pA2 (converted); summary of the method: as §1
Rattus norvegicus [3] = species: Rattus norvegicus; test: Binding affinity was determined; format: functional, organism-based; settings: read-out: pA2 (converted)
Rattus norvegicus [4] = test: Dose that reduces the response seen with 2x units of agonist to equal the response seen with 1x unit of agonist administered before antagonist; format: functional
Summary of the method: (§2)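 Vasopressor assay in urethane-anesthetized, phenoxybenzamine-treated rats, given by intravenous injection. Effective dose in nmol/kg is the antagonist dose that cuts the response to 2x units of agonist down to the response to 1x unit given before antagonist. USP posterior pituitary reference standard.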

Rattus norvegicus [5] = species: Rattus norvegicus; test: In vitro anti-oxytocic activity on isolated estrogen treated rat uteri with 0.5 mM Mg+2; Agonist; format: functional; summary of the method: as §1
Rattus norvegicus [6] = species: Rattus norvegicus; test: Compound was tested for its antidiuretic activity; format: functional, Urine
Rattus norvegicus [7] = species: Rattus norvegicus; test: In vitro anti-oxytocic activity on isolated estrogen treated rat uteri without Mg+2; Agonist; format: functional; summary of the method: as §1
Rattus norvegicus [8] = species: Rattus norvegicus; test: Anti vasopressor activity was determined; format: functional, organism-based; settings: read-out: pA2 (converted); summary of the method: as §2
[9] = Ratio of antidiuretic to vasopressor agonistic activity; format: functional, Urine
Summary of the method: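 Quotient of antidiuretic to vasopressor agonist potency. Each potency was measured by intravenous injection against the USP posterior pituitary standard: antidiuresis in ethanol-anesthetized, water-loaded rats, and pressor response in phenoxybenzamine-treated, urethane-anesthetized rats.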

Rattus norvegicus [10] = species: Rattus norvegicus; test: In vitro anti-oxytocic activity on isolated estrogen treated rat uteri with Mg+2; format: functional; settings: read-out: pA2 (converted); summary of the method: as §1
Rattus norvegicus [11] = species: Rattus norvegicus; test: In vitro oxytocic activity on isolated estrogen treated rat uteri with 0.5 mM Mg+2

| SMILES | Kb (Rattus norvegicus [1]) | Kb (Rattus norvegicus [2]) | Kb (Rattus norvegicus [3]) | ED (Rattus norvegicus [4]) | Activity (Rattus norvegicus [6]) | also measured |
| --- | --- | --- | --- | --- | --- | --- |
| CCOc1ccc(C[C@@H]2NC(=O)CCSSC[C@@H](C(=O)N3CCC[C@H]3C(=O)N[C@@H](CCCN=C(N)N)C(=O)NCC(N)=O)NC(=O)[C@H](CC(N)=O)NC(=O)[C@H](C(C)C)NC(=O)[C@H](Cc3ccccc3)NC2=O)cc1 [listing 1 of 2 here] | 12.6 nM | 22.9 nM | 28.8 nM |  |  |  |
| CC(C)[C@@H]1NC(=O)[C@H](Cc2ccccc2)NC(=O)[C@H](Cc2ccc(O)cc2)NC(=O)CCSSC[C@@H](C(=O)N2CCC[C@H]2C(=O)N[C@H](CCCNC(=N)N)C(=O)NCC(N)=O)NC(=O)[C@H](CC(N)=O)NC1=O (HELM PEPTIDE1{[O=C(CCS[*:3])[*:2]].Y.F.V.N.C.P.[dR].G.[am]}$PEPTIDE1,PEPTIDE1,1:R3-6:R3$$$V2.0) |  |  |  | 7.2 nM/kg | 1230 units/mg | agonist potency (Rattus norvegicus [5]): 3 units/mg; agonist potency (Rattus norvegicus [7]): 8 units/mg |
| COc1ccc(C[C@@H]2NC(=O)CCSSC[C@@H](C(=O)N3CCC[C@H]3C(=O)N[C@H](CCCN=C(N)N)C(=O)NCC(N)=O)NC(=O)[C@H](CC(N)=O)NC(=O)[C@H](CCC(N)=O)NC(=O)[C@H](Cc3ccccc3)NC2=O)cc1 [listing 1 of 2 here] | 11.7 nM | 39.8 nM |  |  |  | Kb (Rattus norvegicus [8]): 107 nM |
| COc1ccc(C[C@@H]2NC(=O)CCSSC[C@@H](C(=O)N3CCC[C@H]3C(=O)N[C@H](CCCN=C(N)N)C(=O)NCC(N)=O)NC(=O)[C@H](CC(N)=O)NC(=O)[C@H](C(C)C)NC(=O)[C@H](Cc3ccccc3)NC2=O)cc1 [listing 1 of 2 here] |  |  |  | 8.4 nM/kg | 1740 units/mg |  |
| COc1ccc(C[C@@H]2NC(=O)CCSSC[C@@H](C(=O)N3CCC[C@H]3C(=O)N[C@@H](CCCN=C(N)N)C(=O)NCC(N)=O)NC(=O)[C@H](CC(N)=O)NC(=O)[C@H](C(C)C)NC(=O)[C@H](Cc3ccccc3)NC2=O)cc1 [listing 1 of 2 here] |  |  |  | 3.7 nM/kg | 789 units/mg |  |
| CCOc1ccc(C[C@@H]2NC(=O)CCSSC[C@@H](C(=O)N3CCC[C@H]3C(=O)N[C@H](CCCN=C(N)N)C(=O)NCC(N)=O)NC(=O)[C@H](CC(N)=O)NC(=O)[C@H](CCC(N)=O)NC(=O)[C@H](Cc3ccccc3)NC2=O)cc1 [listing 1 of 2 here] |  |  |  | 8.8 nM/kg | 30 units/mg |  |
| CCOc1ccc(C[C@@H]2NC(=O)CCSSC[C@@H](C(=O)N3CCC[C@H]3C(=O)N[C@@H](CCCN=C(N)N)C(=O)NCC(N)=O)NC(=O)[C@H](CC(N)=O)NC(=O)[C@H](CCC(N)=O)NC(=O)[C@H](Cc3ccccc3)NC2=O)cc1 [listing 1 of 2 here] |  |  |  | 11 nM/kg | 242 units/mg |  |
| CCOc1ccc(C[C@@H]2NC(=O)CCSSC[C@@H](C(=O)N3CCC[C@H]3C(=O)N[C@H](CCCN=C(N)N)C(=O)NCC(N)=O)NC(=O)[C@H](CC(N)=O)NC(=O)[C@H](CCC(N)=O)NC(=O)[C@H](Cc3ccccc3)NC2=O)cc1 [listing 2 of 2 here] | 52.5 nM | 89.1 nM | 129 nM |  |  |  |
| CCOc1ccc(C[C@@H]2NC(=O)CCSSC[C@@H](C(=O)N3CCC[C@H]3C(=O)N[C@@H](CCCN=C(N)N)C(=O)NCC(N)=O)NC(=O)[C@H](CC(N)=O)NC(=O)[C@H](C(C)C)NC(=O)[C@H](Cc3ccccc3)NC2=O)cc1 [listing 2 of 2 here] |  |  |  | 1.9 nM/kg | 187 units/mg |  |
| COc1ccc(C[C@@H]2NC(=O)CCSSC[C@@H](C(=O)N3CCC[C@H]3C(=O)N[C@@H](CCCN=C(N)N)C(=O)NCC(N)=O)NC(=O)[C@H](CC(N)=O)NC(=O)[C@H](CCC(N)=O)NC(=O)[C@H](Cc3ccccc3)NC2=O)cc1 |  |  |  |  | 830 units/mg | Ratio [9]: 202 |
| CCOc1ccc(C[C@@H]2NC(=O)CCSSC[C@@H](C(=O)N3CCC[C@H]3C(=O)N[C@@H](CCCN=C(N)N)C(=O)NCC(N)=O)NC(=O)[C@H](CC(N)=O)NC(=O)[C@H](CCC(N)=O)NC(=O)[C@H](Cc3ccccc3)NC2=O)cc1 [listing 2 of 2 here] | 42.7 nM | 39.8 nM | 126 nM |  |  |  |
| COc1ccc(C[C@@H]2NC(=O)CCSSC[C@@H](C(=O)N3CCC[C@H]3C(=O)N[C@H](CCCN=C(N)N)C(=O)NCC(N)=O)NC(=O)[C@H](CC(N)=O)NC(=O)[C@H](C(C)C)NC(=O)[C@H](Cc3ccccc3)NC2=O)cc1 [listing 2 of 2 here] | 17 nM | 9.55 nM | 97.7 nM |  |  | Kb (Rattus norvegicus [10]): 9.55 nM |
| N=C(N)NCCC[C@@H](NC(=O)[C@@H]1CCCN1C(=O)[C@@H]1CSSCCC(=O)N[C@@H](Cc2ccc(O)cc2)C(=O)N[C@@H](Cc2ccccc2)C(=O)N[C@@H](CCC(N)=O)C(=O)N[C@@H](CC(N)=O)C(=O)N1)C(=O)NCC(N)=O (stereo in doubt; form 2) [DESMOPRESSIN] |  |  |  |  | 1200 units/mg | Ratio [9]: 3037; agonist potency (Rattus norvegicus [5]): 2.9 units/mg; agonist potency (Rattus norvegicus [7]): 1.5 units/mg |
| CCOc1ccc(C[C@@H]2NC(=O)CCSSC[C@@H](C(=O)N3CCC[C@H]3C(=O)N[C@H](CCCN=C(N)N)C(=O)NCC(N)=O)NC(=O)[C@H](CC(N)=O)NC(=O)[C@H](C(C)C)NC(=O)[C@H](Cc3ccccc3)NC2=O)cc1 [listing 1 of 2 here] |  |  |  | 6.3 nM/kg | 132 units/mg |  |
| N=C(N)NCCC[C@@H](NC(=O)[C@@H]1CCCN1C(=O)[C@@H]1CSSCCC(=O)N[C@@H](Cc2ccc(O)cc2)C(=O)N[C@@H](Cc2ccccc2)C(=O)N[C@@H](CCC(N)=O)C(=O)N[C@@H](CC(N)=O)C(=O)N1)C(=O)NCC(N)=O (stereo in doubt; form 1) [DESMOPRESSIN] |  |  |  |  | 1740 units/mg | Ratio [9]: 5; agonist potency (Rattus norvegicus [11]): 167 units/mg; agonist potency (Rattus norvegicus [7]): 54 units/mg |
| CC(C)[C@@H]1NC(=O)[C@H](Cc2ccccc2)NC(=O)[C@H](Cc2ccc(O)cc2)NC(=O)CCSSC[C@@H](C(=O)N2CCC[C@H]2C(=O)N[C@@H](CCCN=C(N)N)C(=O)NCC(N)=O)NC(=O)[C@H](CC(N)=O)NC1=O (HELM PEPTIDE1{[O=C(CCS[*:3])[*:2]].Y.F.V.N.C.P.R.G.[am]}$PEPTIDE1,PEPTIDE1,1:R3-6:R3$$$V2.0) |  |  |  |  | 1150 units/mg | Ratio [9]: 225; agonist potency (Rattus norvegicus [5]): 26 units/mg; agonist potency (Rattus norvegicus [7]): 31 units/mg |
| COc1ccc(C[C@@H]2NC(=O)CCSSC[C@@H](C(=O)N3CCC[C@H]3C(=O)N[C@@H](CCCN=C(N)N)C(=O)NCC(N)=O)NC(=O)[C@H](CC(N)=O)NC(=O)[C@H](C(C)C)NC(=O)[C@H](Cc3ccccc3)NC2=O)cc1 [listing 2 of 2 here] | 11.7 nM | 19.5 nM | 55 nM |  |  |  |
| COc1ccc(C[C@@H]2NC(=O)CCSSC[C@@H](C(=O)N3CCC[C@H]3C(=O)N[C@H](CCCN=C(N)N)C(=O)NCC(N)=O)NC(=O)[C@H](CC(N)=O)NC(=O)[C@H](CCC(N)=O)NC(=O)[C@H](Cc3ccccc3)NC2=O)cc1 [listing 2 of 2 here] |  |  |  | 9.8 nM/kg | 236 units/mg |  |
| CCOc1ccc(C[C@@H]2NC(=O)CCSSC[C@@H](C(=O)N3CCC[C@H]3C(=O)N[C@H](CCCN=C(N)N)C(=O)NCC(N)=O)NC(=O)[C@H](CC(N)=O)NC(=O)[C@H](C(C)C)NC(=O)[C@H](Cc3ccccc3)NC2=O)cc1 [listing 2 of 2 here] | 28.2 nM | 22.9 nM | 85.1 nM |  |  |  |
